Bioassay records deposited in PubChem by Johns Hopkins Ion Channel Center.
Most compounds without a hit are left out; they make up all but 3.7% or so of the library.
KCNK9 inh – blocks the human KCNK9 two-pore domain potassium channel; Q9NPC2; HEK293 KCNK9, FluxOR thallium flux fluorescence; active compounds read low; B-score at 10 µM; 1.2% of 310,000 active; AID 488922;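 active = ratio B-score over 3 SD below the library mean, with starting fluorescence within 5 SD of its mean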;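 note: negative B-score means less thallium flux so channel inhibition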
Target sequence (Q9NPC2 whole entry, looked up, the tested form may be a part): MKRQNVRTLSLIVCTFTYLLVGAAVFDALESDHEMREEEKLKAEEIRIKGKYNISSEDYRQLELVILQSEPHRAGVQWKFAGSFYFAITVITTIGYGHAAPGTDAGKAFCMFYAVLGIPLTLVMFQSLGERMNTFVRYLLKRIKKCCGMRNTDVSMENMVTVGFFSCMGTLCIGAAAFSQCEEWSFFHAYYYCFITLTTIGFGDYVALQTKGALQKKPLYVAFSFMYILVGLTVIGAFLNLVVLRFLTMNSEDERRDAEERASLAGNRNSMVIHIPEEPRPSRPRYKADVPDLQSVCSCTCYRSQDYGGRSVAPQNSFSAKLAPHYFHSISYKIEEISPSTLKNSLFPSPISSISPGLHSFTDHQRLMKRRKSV
Kir21 block – Kir2.1 (mouse) channel inhibition; 0.85% of 310,000 active; B-score at 10 µM; AID 1672; HEK293-Kir2.1, FluxOR thallium flux fluorescence; active compounds read low;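 active = fluorescence ratio B-score at or below minus 3 SD of library scores, with starting-brightness B-score within 2 SD, cut at about -4.2 in these data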;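 note: channel flux triggered by added potassium and thallium sulfate stimulus; B-score of peak minus minimum fluorescence over baseline after thallium stimulus; more negative B-score means stronger Kir2.1 block with less thallium influx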
KCNQ1 inh – human KCNQ1 channel inhibition. P51787. CHO-K1 KCNQ1, FluxOR thallium flux fluorescence; active compounds read high. B-score at 10 µM. 1.3% of 310,000 active. AID 2642;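 active = compounds whose thallium flux B-score, printed positive for inhibition, exceeds three library SD while starting fluorescence stays within three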;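 note: channel opened by potassium depolarization with thallium stimulus after 20 min compound exposure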
KCNQ1 act – potentiates or activates the human KCNQ1 potassium channel; 0.35% of 310,000 active; CHO-K1 KCNQ1, thallium flux FluxOR fluorescence; active compounds read high; P51787; B-score at 10 µM;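 active = fluorescence ratio B-score, a plate-corrected score, at least three library SD, with initial intensity B-score within 5 SD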
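Assay system: CHO-K1 cells stably expressing KCNQ1; Medium: assay buffer with matched DMSO; Also added: K+/Tl+ depolarizing stimulus; Dosing: single dose; Timing: dye 90 min, compound 20 min, room temperature; Measured by: kinetic FluxOR thallium fluorescence, 10-s 1-Hz baseline, 110-s post-stimulus read; Read-out: peak-minus-minimum fluorescence over initial fluorescence, negative-control normalized, B-scored.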
KCNK3 inh – human KCNK3 channel inhibition, primary screen; O14649; CHO-KCNK3 thallium flux, FluxOR fluorescence; active compounds read low; B-score at 10 µM; 0.84% of 340,000 active; AID 602410;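 active = B-score under library mean minus 4 SD, starting fluorescence ratio at most library mean plus 5 SD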;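 note: more negative B-score means stronger inhibition of thallium flux through KCNK3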
hERG protect – hERG (human) protection from proarrhythmic block. Q12809. CHO-hERG, FluxOR thallium flux, dofetilide IC70 present. activation (rescue from dofetilide block), less the hit threshold, % at 10 µM. 0.51% of 310,000 active. AID 1511;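 active = activation above the mean of controls blocked by dofetilide plus 5 SD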;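 note: thallium influx through hERG after potassium depolarization seen as dye fluorescence rise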
Each line names hits and unclear results; the compound was inactive in the other large screens.

CN(C)c1ccc(-[n+]2c(-c3ccccc3)cc(-c3ccccc3)cc2-c2ccccc2)cc1	Kir21 block -15, KCNQ1 inh 12, KCNK3 inh -9
N#CCCn1cc(C(=O)Nc2ccc(F)cc2)c(-c2ccccc2)n1	none
O=C(Nc1ccccc1)c1c(O)c2c(n(Cc3ccco3)c1=O)CCCC2	none
CN1CCC(=O)N(CCN=[N+]=[N-])CC1	none
CC12CCC(=O)C=C1CCC1C2CCC2(C)C(O)CCC12 (centres undefined)	none (no result: KCNK9 inh, Kir21 block, KCNQ1 inh, KCNQ1 act, hERG protect)
CCCCn1c(=O)c(C(=O)NC(C)c2ccccc2)c(O)c2ccccc21 (centres undefined)	KCNQ1 inh 6
c1cncc(CNCCN2CCNCC2)c1	none (no result: KCNK9 inh, Kir21 block, KCNQ1 inh, KCNQ1 act, hERG protect)
O=C(c1cccc(Cl)c1)C1CCCN(Cc2cccc3cnccc23)C1 (centres undefined)	none
O=C(CN1C(=O)CN=C(c2ccccc2Cl)c2cc(Cl)ccc21)NCc1ccco1	none
COC(=O)C1=C(c2ccc(F)cc2OCc2ccccc2)C[C@@H]2CC[C@H]1N2C(=O)N1CCC(O)CC1	none (no result: KCNK9 inh, Kir21 block, KCNQ1 inh, KCNQ1 act, hERG protect)
CCC1C(c2ccccc2)NC(c2ccccc2)CC1(O)c1ccc(F)cc1 (centres undefined)	Kir21 block -4.53
CC/C(=C\C=C\[C@@H]1C=C[C@@H]2CCC[C@H]2[C@@H]1C(=O)c1ccc[nH]1)[C@@H]1O[C@@H]([C@@H](C)C(=O)O)CC[C@@H]1C	KCNQ1 act 38, hERG protect 74.2 (no result: KCNK3 inh)
CCc1ccc(NP(=O)(Oc2ccccc2F)Oc2ccccc2F)cc1	KCNK9 inh -7.45
Cc1ccccc1N1C(=O)NC(=O)/C(=C/c2ccc(N3CCOCC3)o2)C1=O	KCNQ1 inh 6
Cc1cccc(NP2(=O)NCCCN2)c1	none (no result: KCNK9 inh, Kir21 block, KCNQ1 inh, KCNQ1 act, hERG protect)
CCCCCn1c(=O)c(C(=O)NCc2ccncc2)c(O)c2ccccc21	KCNK9 inh -7.94, KCNQ1 inh 8
Cc1ccccc1N1C(=O)/C(=C/c2ccco2)C(=O)NC1=S	hERG protect 13.1 (no result: KCNK3 inh)
O=C(/C=C/c1ccccc1)NCCc1cnc[nH]1	none
CCNc1cc(N2CCNCC2)ccc1[N+](=O)[O-]	none (no result: KCNK3 inh)
O=C1NC(=O)N(c2ccc3c(c2)OCO3)C(=O)/C1=C\c1ccc(N2CCCCC2)o1	KCNQ1 inh 9
CC1C=CCCC12C(=O)NC(=O)NC2=O (centres undefined)	none (no result: KCNK9 inh, Kir21 block, KCNQ1 inh, KCNQ1 act, hERG protect)
Oc1cc2c(cc1CN1CCN(c3ccc(F)cc3)CC1)OCO2	none
O=[N+]([O-])c1cc(F)c(N2CCCC2)cc1Br	KCNQ1 inh 6
c1ccc(CC(NCc2ccco2)c2ccccc2)cc1 (centres undefined)	KCNQ1 inh 6
Cc1ccc(CN2CCSc3ccc(C(=O)N4CCC5(CC4)OCCO5)cc32)cc1	none
CCC(C)c1ccc(N2C(=O)NC(=O)/C(=C/c3cccn3CCOc3ccc(C)cc3)C2=O)cc1 (centres undefined)	KCNQ1 inh 7
O=C1NC(=S)N(c2ccccc2F)C(=O)/C1=C\c1cccs1	hERG protect 22.1
Cc1ccc(NP(=O)(Oc2ccccc2)Oc2ccccc2)cc1	none (no result: KCNK9 inh, Kir21 block, KCNQ1 inh, KCNQ1 act, hERG protect)
C[N+](C)(C)Cc1ccccc1	none
CCCCn1c(=O)c(C(=O)Nc2ccc(C)cn2)c(O)c2ccccc21	KCNK9 inh -7.7
C=C1[C@@H](OC(C)=O)[C@]23C[C@@H]1[C@@H](OC(C)=O)CC2[C@]12C4C[C@H]3[C@H]1N(CC)C[C@]4(C)CC[C@@H]2O (some centres undefined)	none
O=C1NC(=O)C(=Cc2ccc(-c3cc(Cl)ccc3[N+](=O)[O-])o2)C(=O)N1	hERG protect 24.2
C(#CCN1CCOCC1)COCC#Cc1ccccc1	hERG protect 5.3
O=[N+]([O-])c1ccc(N2CCCCCC2)c2nonc12	none
Nc1ncc([N+](=O)[O-])s1	none (no result: KCNK9 inh, Kir21 block, KCNQ1 inh, KCNQ1 act, hERG protect)
CCCCCn1c(=O)c(C(=O)Nc2cccc(C)c2)c(O)c2ccccc21	none
CN1C(=O)/C(=C\c2ccc(Br)s2)C(=O)NC1=S	hERG protect 15.0
c1ccc(-c2[nH]c(-c3ccccc3)[n+](CC3CO3)c2-c2ccccc2)cc1 (centres undefined)	Kir21 block -6.81
CCCCn1c(=O)c(C(=O)NCCc2ccccc2)c(O)c2ccccc21	KCNQ1 inh 7
O=c1[nH]cnc2nc(-c3ccc(N(CCCl)CCCl)cc3)[nH]c12	none (no result: KCNK9 inh, Kir21 block, KCNQ1 inh, KCNQ1 act, hERG protect)
CCCCCn1c(=O)c(C(=O)Nc2ccccc2)c(O)c2ccccc21	none
CN1CCN(c2cc(N3CCCC3)c([N+](=O)[O-])cc2F)CC1	KCNQ1 act 9
Cc1ccc(NP(=O)(Oc2ccccc2F)Oc2ccccc2F)cc1	KCNQ1 inh 6
CC1CCCC(C)N1/N=C/c1c[nH]c2ccc(Br)cc12 (centres undefined)	Kir21 block -4.32, KCNQ1 inh 6
Nc1ccc2nonc2c1[N+](=O)[O-]	KCNQ1 inh 11
COc1ccc(-c2nc3ccc(C(=O)N4CCC5(CC4)OCCO5)cc3nc2-c2ccc(OC)cc2)cc1	KCNQ1 inh 6
CCCCCn1c(=O)c(C(=O)Nc2cccc(C)n2)c(O)c2ccccc21	none
CC(C)Oc1cccnc1N(C)C1CCN(Cc2ccccc2)CC1	none (no result: KCNK9 inh, Kir21 block, KCNQ1 inh, KCNQ1 act, hERG protect)
CCOP(=S)(OCC)c1ccc(N(C)C)cc1	KCNQ1 act 9
CCCCCn1c(=O)c(C(=O)Nc2ccccn2)c(O)c2ccccc21	KCNK9 inh -7.39
CCOC(=O)CC(SP1(=S)OCC2(CC=CCC2)CO1)C(=O)OCC (centres undefined)	none (no result: KCNK9 inh, Kir21 block, KCNQ1 inh, KCNQ1 act, hERG protect)
CCc1ccc2c(CN3CC=C(c4ccccc4)CC3)cc(=O)oc2c1	none
C[C@]12CCC3C(CC[C@H]4C[C@H](N)CC[C@]34C)C1CC[C@H]2O (some centres undefined)	none
O=C1NC(=O)C(=Cc2ccc(-c3ccccc3[N+](=O)[O-])o2)C(=O)N1	none
CCC(=O)O[C@H]1CC[C@H]2[C@@H]3CCC4=CC(=O)CC[C@]4(C)[C@H]3CC[C@]12C	KCNK3 inh -8.7 (no result: KCNK9 inh, Kir21 block, KCNQ1 inh, KCNQ1 act, hERG protect)
CNCCCc1ccccc1	hERG protect 6.5
CCOCCCNC(=O)C1c2cc(OC)c(OC)cc2C(=O)N2CCCCC12 (centres undefined)	none
O=C1NC(=O)N(Cc2ccccc2Cl)C(=O)/C1=C/N1CCOCC1	hERG protect 8.0
